Source: ChEMBL document CHEMBL3232800, “Polyfluorinated bis-styrylbenzenes as amyloid-β plaque binding ligands” (Bioorg Med Chem, 2014)
Calls of active or inactive are those of the source. The calls are words filed in the database; no cut-off is given here.

How the values were obtained:
[1] = target: T1, Amyloid-beta precursor protein (Homo sapiens, UniProt P05067); test: Binding affinity to beta-amyloid plaque in Alzheimer's disease patient brain at 100 uM by fluorescence microscopic analysis
Procedure, shortened: (§1)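 Sections were stained for 10 min in darkness with compound diluted from 3 mM DMSO stocks to 1, 10 or 100 µM in 2:3 PBS/ethanol and sonicated 15 min. Tissue was paraffin sections of Braak IV human AD medial temporal cortex (8 µm), 14-month APP/PS1 mouse brain and age-matched controls. Sections were rinsed, then 0.1% NaOH in 80% ethanol for 2 min. Read by slide-scanner fluorescence with a DAPI cube (Ex 365, Em 445/50 nm) at constant settings; assessment was qualitative.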

[2] = target: T1, Amyloid-beta precursor protein; test: Binding affinity to beta-amyloid plaque in APP/PS1 transgenic mouse brain at 100 uM by fluorescence microscopic analysis; assay type: tissue-based; procedure, shortened: as §1
[3] = target: T1, Amyloid-beta precursor protein; test: Binding affinity to beta-amyloid plaque in Alzheimer's disease patient brain at 10 uM by fluorescence microscopic analysis; procedure, shortened: as §1
[4] = target: T1, Amyloid-beta precursor protein; test: Binding affinity to beta-amyloid plaque in APP/PS1 transgenic mouse brain at 1 uM by fluorescence microscopic analysis; assay type: tissue-based; procedure, shortened: as §1
[5] = Partition coefficient, log P of the compound in methanol-water mixture by HPLC analysis; assay type: physicochemical
Procedure, shortened: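 Eluent A was 0.02 M Na2HPO4 phosphate buffer, pH 7.0, and eluent B was 0.25% octanol in methanol. Samples came from 0.5 mg/ml methanol stocks. Values above 7 are not reliably measured.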

Mus musculus [6] = test: Binding affinity to beta-amyloid plaque in APP/PS1 transgenic mouse brain at 30 umol/kg, iv after 1 day by fluorescence microscopic analysis; assay type: functional, organism-based
Procedure, shortened: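 APP/PS1 mice aged 12–14 months, with age-matched wildtype (n = 2 per compound), got an iv dose of 30 µmol/kg from a 0.05 M solution in 1:1 DMSO/Cremophor diluted with PBS to 200 µl. After one day they were perfused with 4% PFA and brains cryoprotected in sucrose/PFA. Brains were cut into 30 µm cryosections and imaged by the same fluorescence slide-scanner set-up.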

[7] = target: T1, Amyloid-beta precursor protein; test: Binding affinity to fibrillar amyloid beta (1 to 40) (unknown origin) assessed as fluorescence intensity relative to Methoxy-X04
[8] = target: T1, Amyloid-beta precursor protein; test: Binding affinity to fibrillar amyloid beta (1 to 40) (unknown origin) assessed as fluorescence intensity relative to control
[9] = target: T1, Amyloid-beta precursor protein; test: Displacement of [3H]chrysamine G from fibrillar amyloid beta (1 to 40) (unknown origin) after 1 hr by liquid scintillation spectrophotometric analysis
Procedure, shortened: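 Competition binding was run at room temperature in 1 ml of 150 mM Tris-HCl, 20% ethanol, pH 7.0. Test compound ranged 30 µM to 30 pM (from 3 mM DMSO stocks, sonicated) against 5 nM [3H]chrysamine G and 50 nM synthetic Aβ1-40 fibrils. Nonspecific binding was taken with 1 µM Methoxy-X04.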

[10] = target: T1, Amyloid-beta precursor protein; test: Binding affinity to fibrillar amyloid beta (1 to 40) (unknown origin) at 1.92 mM by [19F]-NMR spectrometric analysis
[11] = target: T1, Amyloid-beta precursor protein; test: Binding affinity to beta-amyloid plaque in APP/PS1 transgenic mouse brain homogenate at 1.92 mM by [19F]-NMR spectrometric analysis; assay type: tissue-based
Mus musculus [12] = test: Binding affinity to beta-amyloid plaque in APP/PS1 transgenic mouse brain at 30 umol/kg, iv after 24 hrs by [19F]-NMR spectrometric analysis; assay type: functional, organism-based
[13] = methanol-water mixture, read-out: logP

T1 sequence (P05067 whole entry): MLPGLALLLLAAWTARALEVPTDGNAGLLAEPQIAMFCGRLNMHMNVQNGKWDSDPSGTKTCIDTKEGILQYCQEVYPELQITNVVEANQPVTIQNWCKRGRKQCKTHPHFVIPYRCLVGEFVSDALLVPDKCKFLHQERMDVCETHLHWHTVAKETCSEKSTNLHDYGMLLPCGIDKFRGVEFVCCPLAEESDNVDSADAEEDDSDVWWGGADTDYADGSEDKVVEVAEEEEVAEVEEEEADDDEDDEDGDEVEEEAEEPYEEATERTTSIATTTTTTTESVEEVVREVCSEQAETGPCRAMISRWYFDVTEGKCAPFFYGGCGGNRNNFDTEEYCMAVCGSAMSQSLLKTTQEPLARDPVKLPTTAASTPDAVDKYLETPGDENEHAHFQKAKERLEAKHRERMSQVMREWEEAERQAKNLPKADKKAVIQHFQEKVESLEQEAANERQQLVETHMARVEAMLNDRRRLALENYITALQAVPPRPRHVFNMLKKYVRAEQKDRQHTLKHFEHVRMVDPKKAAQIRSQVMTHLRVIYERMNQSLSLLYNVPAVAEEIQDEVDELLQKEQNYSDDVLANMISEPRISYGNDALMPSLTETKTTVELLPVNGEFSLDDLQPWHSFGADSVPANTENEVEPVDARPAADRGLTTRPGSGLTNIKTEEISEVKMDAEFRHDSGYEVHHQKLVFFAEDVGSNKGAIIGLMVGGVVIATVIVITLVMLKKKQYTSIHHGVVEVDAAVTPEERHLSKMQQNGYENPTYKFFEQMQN

| Compound | Activity [1] | Activity [2] | Activity [3] | Activity [4] | logP [5, 13] | Activity (Mus musculus [6]) | RFU [7] | fold change (FC) [8] | Ki [9] [nM] | logP ([5]; octanol/water) | Activity [10] | Activity [11] | Activity (Mus musculus [12]) |
| --- | --- | --- | --- | --- | --- | --- | --- | --- | --- | --- | --- | --- | --- |
| Oc1cc(/C=C/c2ccc(C(F)(F)C(F)F)cc2)ccc1/C=C/c1ccc(C(F)(F)C(F)F)cc1 | Active | Active | Active | Active | > 7 | Active |  |  |  |  |  |  |  |
| Oc1ccc(/C=C/c2ccc(/C=C/c3ccc(O)cc3)c(C(F)(F)F)c2)cc1 | Active | Active | inactive | Active | 5.64 | Active | 19 | 10.7 | 244 |  |  |  |  |
| Oc1ccc(/C=C/c2ccc(/C=C/c3ccc(O)cc3)c(OCC(F)(F)F)c2)cc1 | Active | Active | inactive | Active | 5.25 | Active | 7 | 4.1 | 39.3 |  |  |  |  |
| COc1cc(/C=C/c2ccc(C(F)(F)C(F)F)cc2)ccc1/C=C/c1ccc(C(F)(F)C(F)F)cc1 | Active | Active | Active | Active | > 7 | Active | 1 | < 1 |  |  |  |  |  |
| COc1cc(/C=C/c2ccc(C(F)(F)F)cc2)ccc1/C=C/c1ccc(C(F)(F)F)cc1 | Active | Active | Active | Active | > 7 | Active | 1 | < 1 |  |  |  |  |  |
| Oc1cc(/C=C/c2ccc(OC(F)(F)F)cc2)ccc1/C=C/c1ccc(OC(F)(F)F)cc1 | Active | Active | Active | Active | > 7 | Active | 13 | 7.4 |  |  |  |  |  |
| Oc1cc(/C=C/c2ccc(C(F)(F)F)cc2)ccc1/C=C/c1ccc(C(F)(F)F)cc1 | Active | Active | Active | Active | 6.18 | Active | 2 | 3.6 |  |  |  |  |  |
| COc1cc(/C=C/c2ccc(CO)cc2)ccc1/C=C/c1ccc(CO)cc1 | Active | Active | Active | Active | 4.99 | Active | 26 | 4.1 |  |  |  |  |  |
| COc1cc(/C=C/c2ccc(OC)c(C(F)(F)F)c2)ccc1/C=C/c1ccc(OC)c(C(F)(F)F)c1 | Active | Active | inactive | Active | > 7 | inactive | 4 | < 1 |  |  |  |  |  |
| COc1cc(/C=C/c2ccc(OC(F)(F)F)cc2)ccc1/C=C/c1ccc(OC(F)(F)F)cc1 | Active | Active | Active | Active | > 7 | Active | 3 | < 1 |  |  |  |  |  |
| COc1cc(/C=C/c2ccc(O)cc2)c(OC)cc1/C=C/c1ccc(O)cc1 |  |  | inactive | inactive | 5 | inactive |  |  |  |  |  |  |  |
| COc1cc(/C=C/c2ccc(O)cc2)ccc1/C=C/c1ccc(O)cc1 | Active | Active | Active | Active |  | Active | 100 | 9.8 | 24.2 | 4.84 |  |  |  |
| Oc1ccc(/C=C/c2ccc(/C=C/c3ccc(O)cc3)c(OC(C(F)(F)F)(C(F)(F)F)C(F)(F)F)c2)cc1 | Active | Active | Active | Active | > 7 | Active | 38 | 17.8 | 84.5 |  | inactive | Active | inactive |
| Oc1ccc(/C=C/c2ccc(/C=C/c3ccc(O)cc3)c(OCCCC(F)(F)F)c2)cc1 |  |  | inactive | inactive | 5.79 | Active | 2 | 4.3 | 56.4 |  |  |  |  |
